Assay outcomes as filed in PubChem BioAssay.
This is a sample that favours compounds with a hit; in the whole collection about 4.9% have one here.
STAT1 act: activators of IFN-gamma induced STAT1 signaling. NIH 3T3 STAT1-luciferase reporter, luminescence; 100% = IFN-gamma alone, no compound. activation (% of control), % at 5.5 µM. 200,000 compounds, 2.6% hits. AID 932;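 active = activation above the screen-wide mean activation plus 3 SD, cut at about 130% in these data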
STAT3 activator: activators of IL-6 induced STAT3 signaling; activation (% of control), % at 5.6 µM; AID 871; U3A cells, IL-6 STAT3-luciferase reporter, luminescence; 100% = signal with IL-6 EC80 alone; 190,000 compounds, 0.91% hits;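 active = activation above the screen-wide mean of compound activation plus 3 SD, cut at about 130% in these data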
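Material: STAT3-luciferase reporter U3A cells. Controls: IL-6-treated wells, 100% activation. Read-out: % activation versus median of IL-6-stimulated wells. Probe or stimulus: IL-6 stimulus at 33 ng/mL final. Timing: compound 1 h, then IL-6 6 h at 37 °C. Signal: reporter luminescence signal.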
STAT1 inh: inhibitors of IFN-gamma induced STAT1 signaling. AID 920. 200,000 compounds, 0.35% hits. NIH 3T3 STAT1-luciferase reporter, luminescence. inhibition, % at 5.5 µM;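 active = inhibition above a set limit, the mean inhibition across all tested compounds plus 3 SD, cut at about 34% in these data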
NF-kB neuron act: raises NF-kB expression in human neuronal cells. fold change at 12.5 µM. 190,000 compounds, 1.6% hits. NF-kB reporter expression; active compounds read high. AID 1239; in the data active = fold change above about 3.3
APP 5'UTR act: APP 5'UTR luciferase reporter activation | SH-SY5Y APP 5'UTR luciferase reporter, luminescence; zero percent = DMSO vehicle wells | 190,000 compounds, 1% hits | activation, % at 2 µM;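 active = activation above a set limit, based on mean plus 3 SD of controls, cut at about 140% in these data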
STAT3 inh: inhibitors of IL-6 induced STAT3 signaling; U3A cells, IL-6 STAT3-luciferase reporter, luminescence; host cell line lacks STAT1; AID 862; inhibition, % at 5.5 µM; 190,000 compounds, 0.89% hits;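 active = inhibition above the mean inhibition across all screened compounds plus 3 SD, cut at about 44% in these data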
Each line names hits and unclear results; the compound was inactive in the other large screens.

COc1cccc(C(=O)Nc2ccc(C(F)(F)F)n(C)c2=O)c1	APP 5'UTR act 135.7
O=C(COn1nnc2ccccc21)NCC1CCCCC1	STAT1 act 129.1
Cc1cccc(N(C(=O)CNC(=O)c2cccs2)C(C(=O)NC2CCCC2)c2cccnc2)c1 (configuration not stated)	none
CCCCCCC(=O)NNC(=O)c1c(O)c2ccccc2n(CCC)c1=O	none
O=C(/C=C\Nc1cccc(F)c1)c1cccs1	STAT1 act 149, NF-kB neuron act 7.7, APP 5'UTR act 189
CC(=O)NC(CSC(CC(=O)c1ccco1)c1ccc(C)cc1)C(=O)O (configuration not stated)	none
S=C(Nc1ccccc1)N1CCn2c1nc1ccccc12	none
O=C(NCCN1C(=O)C2C3C=CC(C3)C2C1=O)Nc1cccnc1 (configuration not stated)	none
CCOc1ccc(-c2nnc(-c3ccc(OC)cc3)o2)cc1	none
CS(=O)(=O)NCc1ccc(C(=O)O)cc1	none
CC(=O)N(/N=C1\Sc2ccccc2C1=O)c1ccccc1C	NF-kB neuron act 5.03
COc1cc(CNCCc2c[nH]c3ccccc23)ccc1OCc1ccc(F)cc1	none
CN(C)C=NC(=O)c1cc(C(=O)c2ccc(C(C)(C)C)cc2)c[nH]1	STAT1 act 141, APP 5'UTR act 171
Cc1ccc(OCc2cnc(Cl)s2)c(C)c1	STAT1 act 137.0
O=S(=O)(Nc1ccc2c(c1)OCO2)c1cccs1	none
Cc1ccc(C(=O)NC2CCc3ccccc3C2=O)cc1 (configuration not stated)	STAT1 act 141.4, NF-kB neuron act 3.92, APP 5'UTR act 155.6
O=C(NCCSc1ccccn1)c1ccc(Cl)cc1Cl	NF-kB neuron act 4.55
Cc1ccccc1NC(=O)COC(=O)c1cc(=O)c2ccccc2o1	none
O=c1n(-c2ccc(Br)cc2)cnn1-c1ncccc1[N+](=O)[O-]	STAT1 act 130.5
CCOC(=O)C1(Cc2ccc(Cl)cc2)CCN(C(=O)c2cc(C)nc(C)n2)CC1	none (no result: NF-kB neuron act)
Cc1cc(C)n2nc(C(=O)Nc3ccc4c(c3)OCO4)cc2n1	STAT1 act 129, NF-kB neuron act 3.3
Cc1ccc(/C=N/c2sc3c(c2C#N)CCCCC3)o1	STAT1 act 139
COc1ccc(NC(=O)c2cc3c(s2)CCC(C)C3)cc1S(=O)(=O)N1CCOCC1 (configuration not stated)	none
CC(=O)Nc1ccc(NC(=O)C(OC(=O)c2ccccc2)C(OC(=O)c2ccccc2)C(=O)O)cc1 (configuration not stated)	none
CCN(CC)c1ccc(C(=O)OCC(=O)Nc2sccc2C#N)cc1	none
COc1ccccc1CCc1nnc(CCC(=O)N(C)Cc2cccc3cnccc23)o1	STAT1 act 131.0
CC(=O)NCC(=O)OC(C(=O)c1ccccc1)c1ccc(Cl)cc1 (configuration not stated)	none
CCCSc1nsc(NC(=O)CC)n1	STAT1 act 130, NF-kB neuron act 3.7
Cc1ccc(NC(=O)c2ccc([N+](=O)[O-])cc2Cl)nc1	STAT1 act 136
C(=N\Nc1nc2ccccc2[nH]1)/c1ccc2c(c1)OCO2	STAT1 act 141, NF-kB neuron act 4.1, APP 5'UTR act 149
COc1ccc(OC)c(/C=N/N(C)c2ccccc2)c1	STAT1 act 136.8
CC(C)(C)c1ccc(S(=O)(=O)N2CCN(c3ncccn3)CC2)cc1	none
CCC(CC)c1nnc(NC(=O)c2ccc3ccccc3n2)s1	STAT1 act 152, STAT3 activator 152, NF-kB neuron act 4.9
Cc1oc(/N=C/c2ccc(O)cc2O)c(C#N)c1C	none
Oc1c(CN2CCCCC2)cc(Br)c2cccnc12	STAT3 activator 135.0
CCc1ccc(-c2cc(C(=O)N/N=C/c3ccccn3)[nH]n2)cc1	none
COc1cc(C(=O)N=c2sc3ccccc3n2C)cc(OC)c1OC	none
O=C(NCC(=O)N(c1cccc(F)c1)C(C(=O)NC1CCCC1)c1cccnc1)c1cccs1 (configuration not stated)	none
Cc1cc(C(=O)O)c(C)n1-c1ccccc1	none
CCCc1ccc(OC(=O)c2ccc(O)cc2Cl)cc1	NF-kB neuron act 4.27, APP 5'UTR act 218.1
CN(C)c1ccc(/C=N/N=C(N)N)cc1[N+](=O)[O-]	none
